{"data": "Measured values pooled from the literature", "target": "Serine/threonine-protein kinase 17A (STK17A, Homo sapiens, UniProt Q9UEE5)", "One construct used (Q9UEE5 1-414)": "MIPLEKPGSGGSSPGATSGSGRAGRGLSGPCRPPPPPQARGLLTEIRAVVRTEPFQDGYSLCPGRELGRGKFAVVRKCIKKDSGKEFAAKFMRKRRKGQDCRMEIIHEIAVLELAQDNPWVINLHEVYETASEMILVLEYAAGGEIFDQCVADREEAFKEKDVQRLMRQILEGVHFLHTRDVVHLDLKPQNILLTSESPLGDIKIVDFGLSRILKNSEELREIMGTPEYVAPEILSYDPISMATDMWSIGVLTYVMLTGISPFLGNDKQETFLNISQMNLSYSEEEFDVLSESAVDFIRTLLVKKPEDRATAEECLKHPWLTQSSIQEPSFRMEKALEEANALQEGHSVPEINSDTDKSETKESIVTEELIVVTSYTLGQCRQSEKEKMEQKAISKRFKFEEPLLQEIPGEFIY"}
{"SMILES": "Cn1cncc1[C@](O)(COc1ccc(C#N)cc1-c1ccc(OC(F)(F)F)cc1)c1ccc(C#N)cc1", "assay": "cell-free assay, competition with immobilised ligand", "conditions": "1 µM", "endpoint": "remaining binding", "value": "100%"}
{"SMILES": "C#Cc1n[nH]c2c(-c3cn([C@@H](C)c4ccccc4)c(=O)[nH]c3=O)cc(F)cc12", "assay": "enzyme activity, inhibitor", "conditions": "0.1 µM", "endpoint": "inhibition", "value": "1.1%"}
{"SMILES": "Cn1cc(-c2cccc(N3CCc4c(sc5c4CC(C)(C)C5)C3=O)c2CO)cc(Nc2ccncn2)c1=O", "assay": "enzyme activity, inhibitor", "conditions": "1 µM", "endpoint": "inhibition", "value": "-5%"}
{"SMILES": "O=c1[nH]c2ccccc2n1C1CCN(Cc2ccc(-c3[nH]c4cc5ncnc5cc4nc3-c3ccccc3)cc2)CC1", "assay": "cell-free assay", "conditions": "0.5 µM", "endpoint": "remaining signal", "value": "98.2%"}
{"SMILES": "C#Cc1n[nH]c2c(-c3cn([C@@H](C)c4ccccn4)c(=O)[nH]c3=O)cc(F)cc12", "assay": "enzyme activity, inhibitor", "conditions": "0.1 µM", "endpoint": "inhibition", "value": "-0.6%"}
{"SMILES": "COc1ncccc1-c1cnn2ccc(N3CCN(C(=O)OC(C)C)CC3)nc12", "assay": "binding, competition with immobilised ligand", "conditions": "1 µM", "endpoint": "remaining binding", "value": "6.4%"}
{"SMILES": "Cc1nn(C)cc1-c1nc2c(N3CCN(Cc4ccc(Cl)cc4)CC3)c(Cl)cnc2[nH]1", "assay": "binding, competition with immobilised ligand", "conditions": "1 µM", "endpoint": "remaining binding", "value": "13%"}
{"SMILES": "CC(C)(C)c1cc(C=C(C#N)C#N)cc(Br)c1O", "assay": "enzyme activity, inhibitor", "conditions": "0.5 µM", "endpoint": "remaining activity", "value": "92.3%"}
{"SMILES": "Cn1cc(-c2cc(F)cc(N3CCn4c(cc5c4CCCC5)C3=O)c2CO)cc(Nc2ccc(N3CCN(C4COC4)CC3)cn2)c1=O", "assay": "enzyme activity, inhibitor", "conditions": "0.1 µM", "endpoint": "inhibition", "value": "3%"}
{"SMILES": "Nc1ncc(-c2nc(N3CCOCC3)nc(N3CCOCC3)n2)c(C(F)F)n1", "assay": "binding, competition with immobilised ligand", "conditions": "10 µM", "endpoint": "remaining binding", "value": "89%"}
